Measured values taken from ChEMBL document CHEMBL1154417, “In vitro antiviral activity of the novel, tyrosyl-based human immunodeficiency virus (HIV) type 1 protease inhibitor brecanavir (GW640385) in combination with other antiretrovirals and against a panel of protease inhibitor-resistant HIV” (Antimicrob Agents Chemother, 2007).
Calls of active or inactive are those of the source. The calls are words filed in the database; no cut-off is given here.

Columns and labels:
[1] = test system: Human immunodeficiency virus 1; test: Antiviral activity against HIV1 NL4-3; format: functional, organism-based; details: Human immunodeficiency virus 1, NL4-3
[2] = test system: Human immunodeficiency virus 1; test: Ratio of EC50 for HIV1 drug resistant mutant isolates from protease inhibitor treated HIV patient to EC50 for drug sensitive HIV1 NL4-3; format: functional
Outline: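 Recombinant virus assay with clinical isolates from PI-experienced patients (94 isolates). Fold change is the EC50 against each isolate over the EC50 against reference wild-type HIV-1 NL4-3.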

[3] = test system: Human immunodeficiency virus 1; test: Antiviral activity against HIV1 drug resistant mutant isolates from protease inhibitor treated HIV patient; format: functional, organism-based
[4] = test system: Human immunodeficiency virus 1; test: Antiviral activity against HIV1 BaL in human PBMC assessed as blockade of reverse transcriptase activity; format: functional, organism-based; details: Human immunodeficiency virus 1, BaL
Outline: (§1)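 PHA-stimulated PBMCs, 8 × 10^6 cells/ml in RPMI with 20% FBS and 10% IL-2, preincubated 1 h at 37°C with compound serially diluted fourfold. Then infected with virus premixed with compound (IIIB for line 2, Ba-L for line 3). After 7 days, RT activity measured in supernatant. EC50 from mean percent inhibition; n = 3 for IIIB, 8 for Ba-L.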

Protease [5] = target: T1, Protease (Human immunodeficiency virus 1, UniProt Q9YQ12); test: Inhibition of HIV1 protease
Outline: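 Ki derived either from a continuous fluorescence activity assay of HIV-1 protease or from the ratio of the dissociation first-order rate constant to the bimolecular association rate constant for enzyme–inhibitor binding.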

Protease [6] = target: T1, Protease; test: Inhibition of HIV1 protease by fluorescent peptide substrate based assay
Outline: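 HIV-1 protease Ki from a continuous fluorescence activity assay using a fluorescent peptide substrate. Alternatively, Ki was calculated from the association and dissociation rate constants of the enzyme-inhibitor complex.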

[7] = test system: Human immunodeficiency virus 1; test: Antiviral activity against HIV1 HXB2 in human MT4 cells assessed as inhibition of viral-induced viral cytopathic effect in presence of 10% fetal bovine serum by MTS assay; format: functional, organism-based; details: Human immunodeficiency virus 1, HXB2, MT4
Outline: (§2)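 MT-4 cells batch-infected with HIV-1 HXB2 at MOI 0.0001 for 1 h at 37°C. Cells then plated at 4 × 10^4 per well onto serially diluted compound in medium containing 10% or 40% FBS, or 10–40% human serum. After 5 days, EC50 from MTS viability.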

[8] = Protein binding in human plasma; format: ADME, cell-free; details: read-out: PPB (converted)
[9] = test system: Human immunodeficiency virus 1; test: Ratio of EC50 for HIV1 HXB2 in presence of 40% fetal bovine serum to EC50 for HIV1 HXB2 in presence of 10% fetal bovine serum; format: functional; outline: as §2
[10] = test system: Human immunodeficiency virus 1; test: Ratio of EC50 for HIV1 HXB2 in presence of 40 mg/ml HSA and 1 mg/ml alpha1-acid glycoprotein to EC50 for HIV1 HXB2; format: functional
Outline: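 Same MT-4/HXB2 batch-infection format (MOI 0.0001, 1 h, 4 × 10^4 cells/well, 5-day MTS read-out), run with 40 mg/ml human serum albumin plus 1 mg/ml α1-acid glycoprotein.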

[11] = test system: Human immunodeficiency virus 1; test: Ratio of EC50 for HIV1 HXB2 in presence of 30% human serum to EC50 for HIV1 HXB2 in presence of 10% fetal bovine serum; format: functional; outline: as §2
[12] = test system: Human immunodeficiency virus 1; test: Antiviral activity against HIV1 HXB2 in human MT4 cells assessed as inhibition of viral-induced viral cytopathic effect in presence of 10% fetal bovine serum and 10% human serum by MTS assay; format: functional, organism-based; details: Human immunodeficiency virus 1, HXB2, MT4; outline: as §2
[13] = test system: Human immunodeficiency virus 1; test: Antiviral activity against HIV1 HXB2 in human MT4 cells assessed as inhibition of viral-induced viral cytopathic effect in presence of 10% fetal bovine serum and 20% human serum by MTS assay; format: functional, organism-based; details: Human immunodeficiency virus 1, HXB2, MT4; outline: as §2
[14] = test system: Human immunodeficiency virus 1; test: Antiviral activity against HIV1 HXB2 in human MT4 cells assessed as inhibition of viral-induced viral cytopathic effect in presence of 10% fetal bovine serum and 40% human serum by MTS assay; format: functional, organism-based; details: Human immunodeficiency virus 1, HXB2, MT4; outline: as §2
[15] = test system: Human immunodeficiency virus 1; test: Ratio of EC50 for HIV1 HXB2 in presence of 10% human serum to EC50 for HIV1 HXB2 in presence of 10% fetal bovine serum; format: functional; outline: as §2
[16] = Cytotoxicity against human IM9 cells; format: cell-based, IM-9; details: read-out: CCIC50
Outline: (§3)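 Uninfected B- and T-cell lines were exposed to serially diluted compound up to a highest concentration of 25 μM. The cell culture 50% inhibitory concentration (CCIC50) was determined.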

[17] = Cytotoxicity against human MT4 cells; format: cell-based; details: read-out: CCIC50
Outline: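 Mock-infected MT-4 cells run in parallel with the HIV-1 IIIB antiviral assay, in RPMI 1640 with FBS, IL-2 and gentamicin. Incubated 5 days at 37°C, 5% CO2, then MTS viability read at OD 492 nm. Highest concentration tested 25 μM. Reported as CCIC50.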

[18] = test system: Human immunodeficiency virus 1; test: Antiviral activity against HIV1 3B in human MT4 cells assessed as inhibition of viral-induced viral cytopathic effect by MTS assay; format: functional, organism-based; details: Human immunodeficiency virus 1, 3B
Outline: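 MT-4 cells in RPMI 1640 with 20% FBS, 20% IL-2 and gentamicin, 5 × 10^5 cells/ml, infected with HIV-1 IIIB at 100 TCID50 per well for 1 h at 37°C. Cells diluted sixfold onto serially diluted compound and incubated 5 days. Cytopathic effect read by MTS staining at OD 492 nm. EC50 by Hill-equation curve fit; n = 8.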

[19] = Cytotoxicity against human U937 cells; format: cell-based, U-937
[20] = Cytotoxicity against human MOLT4 cells; format: cell-based, MOLT-4; details: read-out: CCIC50; outline: as §3
[21] = test system: Human immunodeficiency virus 1; test: Antiviral activity against HIV1 HXB2 in human MT4 cells assessed as inhibition of viral-induced viral cytopathic effect in presence of 40% fetal bovine serum by MTS assay; format: functional, organism-based; details: Human immunodeficiency virus 1, HXB2, MT4; outline: as §2
[22] = test system: Human immunodeficiency virus 1; test: Antiviral activity against HIV1 3B in human PBMC assessed as blockade of reverse transcriptase activity; format: functional, organism-based; details: Human immunodeficiency virus 1, 3B; outline: as §1
[23] = test system: Human immunodeficiency virus 1; test: Antiviral activity against HIV1 HXB2 in human MT4 cells assessed as inhibition of viral-induced viral cytopathic effect in presence of 10% fetal bovine serum and 30% human serum by MTS assay; format: functional, organism-based; details: Human immunodeficiency virus 1, HXB2, MT4; outline: as §2
[24] = test system: Human immunodeficiency virus 1; test: Antiviral activity against HIV1 HXB2 in human MT4 cells assessed as inhibition of viral-induced viral cytopathic effect by MTS assay; format: functional, organism-based; details: Human immunodeficiency virus 1, HXB2, MT4; outline: as §2
[25] = test system: Human immunodeficiency virus 1; test: Antiviral activity against HIV1 HXB2 in human HeLa cells by HeLa-CD4 MAGI assay; format: functional, organism-based; details: Human immunodeficiency virus 1, HXB2, HeLa
Outline: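 HeLa-CD4-LTR-β-gal cells kept in DMEM with 10% FBS and infected with HIV-1 HXB2 in a single-round assay. Read-out is β-galactosidase activity; n = 2; tested up to about 50 μM, the solubility limit.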

[26] = test system: Human immunodeficiency virus 1; test: Ratio of EC50 for HIV1 HXB2 in presence of 20% human serum to EC50 for HIV1 HXB2 in presence of 10% fetal bovine serum; format: functional; outline: as §2
[27] = test system: Human immunodeficiency virus 1; test: Antiviral activity against HIV1 HXB2 in human HeLa cells up to 50 uM by HeLa-CD4 MAGI assay; format: functional, organism-based
Outline: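 HeLa-CD4-LTR-β-gal cells grown in DMEM with 10% FBS and infected with HIV-1 HXB2 for a single round of infection. Read-out is β-galactosidase activity. Tested up to the solubility limit (about 50 μM). EC50 from 2 determinations.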

[28] = Selectivity index, ratio of CCIC50 for human MT4 cells to IC50 for HIV1 3B; format: functional
[29] = test system: Human immunodeficiency virus 1; test: Ratio of EC50 for HIV1 HXB2 in presence of 40% human serum to EC50 for HIV1 HXB2 in presence of 10% fetal bovine serum; format: functional; outline: as §2

T1 sequence (Q9YQ12 whole entry): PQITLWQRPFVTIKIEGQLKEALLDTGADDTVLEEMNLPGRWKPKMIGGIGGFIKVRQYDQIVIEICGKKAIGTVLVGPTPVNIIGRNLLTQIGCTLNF

With `CC(C)(C)NC(=O)[C@@H]1CN(Cc2cccnc2)CCN1C[C@@H](O)C[C@@H](Cc1ccccc1)C(=O)N[C@H]1c2ccccc2C[C@H]1O.O` the EC50 [1] was 9.8 nM, the “Ratio EC50” value [2] was 26 and the EC50 [3] was 220 nM.
For `CC(C)CN(C[C@@H](O)[C@H](Cc1ccccc1)NC(=O)O[C@H]1CCOC1)S(=O)(=O)c1ccc(N)cc1`, the EC50 [1] was 15.3 nM, the EC50 [4] was 57 nM and the Ki (Protease [5]) was 0.036 nM. The Ratio EC50 [2] was 13.7, the Ki (Protease [6]) was 0.057 nM and the EC50 [3] was 190 nM.
For `Cc1cccc(C)c1OCC(=O)N[C@@H](Cc1ccccc1)[C@@H](O)C[C@H](Cc1ccccc1)NC(=O)[C@H](C(C)C)N1CCCNC1=O` [LOPINAVIR], the EC50 [1] was 4.4 nM, the “Ratio EC50” value [2] was 43 and the EC50 [3] was 230 nM.
In the case of `Cc1nc(COc2ccc(C[C@H](NC(=O)O[C@H]3CO[C@H]4OCC[C@H]43)[C@H](O)CN(CC(C)C)S(=O)(=O)c3ccc4c(c3)OCO4)cc2)cs1` [BRECANAVIR], the EC50 [7] is reported as 0.7 nM, the fraction unbound [8] is reported as 0.02 and the “Ratio EC50” value [9] is reported as 1.6. For the same molecule, the “Ratio EC50” value [10] was 8.2, the EC50 [1] was 0.18 nM and the “Ratio EC50” value [11] was 3.6. For the same molecule, the EC50 [12] was 1.4 nM, the EC50 [13] was 2.2 nM and the EC50 [14] was 3.8 nM. For the same molecule, the “Ratio EC50” value [15] was 1.9, the CC50 [16] was > 25000 nM and the CC50 [17] was > 25000 nM. For the same molecule, the EC50 [4] was 0.42 nM, the EC50 [18] was 0.44 nM and the CC50 [19] was > 25000 nM. For the same molecule, the CC50 [20] was > 25000 nM, the EC50 [21] was 1.1 nM and the EC50 [22] was 0.2 nM. The EC50 [23] was 2.6 nM, the “Ratio EC50” value [2] was 6.6 and the EC50 [24] was 0.53 nM. For the same molecule, the EC50 [3] was 0.88 nM, the EC50 [25] was > 90000 nM and the “Ratio EC50” value [26] was 2.2. The Activity [27] was “inactive”, the Ratio [28] was >55000 and the “Ratio EC50” value [29] was 5.2.
In the case of `CC(C)CN(C[C@@H](O)[C@H](Cc1ccccc1)NC(=O)O[C@H]1CO[C@H]2OCC[C@H]21)S(=O)(=O)c1ccc(N)cc1`, the EC50 [7] is reported as 5.6 nM, the EC50 [1] is reported as 0.78 nM and the EC50 [12] is reported as 11 nM. It also gave an EC50 [13] of 15 nM, an EC50 [14] of 22 nM and an EC50 [4] of 2.8 nM. It also gave an EC50 [21] of 11 nM, an EC50 [23] of 19 nM and an EC50 [3] of 4.6 nM.
For `COC(=O)N[C@H](C(=O)N[C@@H](Cc1ccccc1)[C@@H](O)CN(Cc1ccc(-c2ccccn2)cc1)NC(=O)[C@@H](NC(=O)OC)C(C)(C)C)C(C)(C)C` [ATAZANAVIR], the EC50 [1] was 1.7 nM, the EC50 [4] was 4.4 nM and the “Ratio EC50” value [2] was 26. For the same molecule, the EC50 [3] was 47 nM.
Molecule `Cc1c(O)cccc1C(=O)N[C@@H](CSc1ccccc1)[C@H](O)CN1C[C@H]2CCCC[C@H]2C[C@H]1C(=O)NC(C)(C)C` has an EC50 [4] of 36 nM.
In the case of `CCC[C@@]1(CCc2ccccc2)CC(O)=C([C@H](CC)c2cccc(NS(=O)(=O)c3ccc(C(F)(F)F)cn3)c2)C(=O)O1`, the EC50 [7] is reported as 40.9 nM, the EC50 [1] is reported as 76.2 nM and the “Ratio EC50” value [11] is reported as 14.1. It also gave an EC50 [12] of 310 nM, an EC50 [13] of 507 nM and an EC50 [14] of 660 nM. The “Ratio EC50” value [15] was 7.7, the EC50 [4] was 304 nM and the EC50 [23] was 580 nM. The “Ratio EC50” value [2] was 2.4, the Ki (Protease [6]) was 0.008 nM and the EC50 [3] was 190 nM. The “Ratio EC50” value [26] was 12.4 and the “Ratio EC50” value [29] was 16.
